Assay results reported in ChEMBL document CHEMBL1134510, “Adenosine analogues as selective inhibitors of glyceraldehyde-3-phosphate dehydrogenase of Trypanosomatidae via structure-based drug design” (J Med Chem, 2001).

Key:
[1] = target: Glyceraldehyde-3-phosphate dehydrogenase, glycosomal (Leishmania mexicana, UniProt Q27890); assay: Inhibitory activity against Leishmania mexicana GAPDH
How it was run: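 Spectrophotometric GAPDH assay at 23 °C in 0.10 M triethanolamine/HCl pH 7.5, read as NADH formation at 340 nm. Final: 5.0 mM MgSO4, 1.0 mM EDTA, 12.8 mM KH2PO4, 1.0 mM DTT, 1.0 mM NaN3, 0.45 mM NAD+, 1.87 mM fresh glyceraldehyde-3-phosphate, 5% DMSO-d6. Started with enzyme. Initial rates 0–2 min as % of control. IC50 from ≥5 concentrations (≤50 µM) or extrapolated from ≥3.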

[2] = In vitro inhibition of Trypanosoma brucei GAPDH.
How it was run: (§1)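 Spectrophotometric assay at 23 °C in 0.10 M triethanolamine/HCl, pH 7.5. Enzyme starts the reaction and inhibitors are in 5% DMSO-d₆. Initial rates over 0–2 min are compared with control. IC50 comes from ≥5 concentrations, or is extrapolated from ≥3 concentrations when above 50 µM.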

[3] = In vitro inhibition of Trypanosoma cruzi GAPDH.; how it was run: as §1
[4] = In vitro inhibition of rabbit muscle GAPDH.; parameters: species or system Oryctolagus cuniculus; how it was run: as §1
Trypanosoma brucei = assay: Effective concentration required to block the growth of bloodstream Trypanosoma brucei; format: functional; details: read-out: ED50 (the source's name)
How it was run: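 Bloodstream-form strain 427 trypomastigotes are grown in HMI-9 with 10% FBS at 37 °C, 5% CO₂. Triplicate wells are seeded at 5 × 10³ parasites per well with serially diluted drug. Growth is read with Alamar Blue at 48 h. Assays were run twice.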

Trypanosoma cruzi = assay: Effective concentration required to inhibit the growth of mammalian stage of Trypanosoma cruzi grown in murine 3T3 fibroblasts; format: functional; details: read-out: ED50 (the source's name)
How it was run: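 Tulahuen strain stably carrying E. coli lacZ. Mammalian stages are cocultured with mouse 3T3 fibroblasts in RPMI 1640 with 10% FBS at 37 °C, 5% CO₂. Intracellular growth is followed by a colorimetric β-galactosidase read-out. Assays were run twice.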

NIH3T3 = assay: Effective concentration required to inhibit the growth of murine 3T3 fibroblasts; format: functional; details: Mus musculus, read-out: ED50 (the source's name)
[5] = Inhibitory activity against Leishmania mexicana GAPDH; Inactive at 50 uM

Sequence of Glyceraldehyde-3-phosphate dehydrogenase, glycosomal (Q27890 whole entry, looked up): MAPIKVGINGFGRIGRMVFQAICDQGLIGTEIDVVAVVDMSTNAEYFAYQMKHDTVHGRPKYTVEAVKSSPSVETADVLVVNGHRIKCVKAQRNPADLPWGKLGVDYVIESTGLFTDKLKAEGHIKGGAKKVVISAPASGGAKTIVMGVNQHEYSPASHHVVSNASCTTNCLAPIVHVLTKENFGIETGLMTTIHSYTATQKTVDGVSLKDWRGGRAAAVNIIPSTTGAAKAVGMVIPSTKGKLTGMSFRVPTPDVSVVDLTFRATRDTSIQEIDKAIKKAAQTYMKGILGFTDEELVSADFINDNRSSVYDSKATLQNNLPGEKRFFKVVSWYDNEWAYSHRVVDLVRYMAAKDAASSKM

IC50 [5] | Compound | IC50 [1] [µM] | IC50 [2] [µM] | IC50 [3] [µM] | IC50 [4] [µM] | EC50 (Trypanosoma brucei) [µM] | EC50 (Trypanosoma cruzi) [µM] | EC50 (NIH3T3) [µM]
– | O=C(N[C@@H]1[C@H](O)[C@@H](CO)O[C@H]1n1cnc2c(NCc3cc(O)cc4ccccc34)ncnc21)c1cc(Cl)cc(Cl)c1 | 25 | 55 | 40 | > 50 | 12 | 41 | 43
– | O=C(N[C@@H]1[C@H](O)[C@@H](CO)O[C@H]1n1cnc2c(NCc3cccc4ccccc34)ncnc21)c1cccc(Cl)c1 | 6 | – | – | – | – | – | –
– | COc1ccc(C(=O)N[C@@H]2[C@H](O)[C@@H](CO)O[C@H]2n2cnc3c(NCc4cccc5ccccc45)ncnc32)cc1O | 37 | – | – | – | – | – | –
– | O=C(N[C@@H]1[C@H](O)[C@@H](CO)O[C@H]1n1cnc2c(NCc3cccc4ccccc34)ncnc21)c1cc(Cl)cc(Cl)c1 | 12 | 100 | 75 | > 50 | 5 | 7 | 35
– | COc1cc(C(=O)N[C@@H]2[C@H](O)[C@@H](CO)O[C@H]2n2cnc3c(NCc4cccc5ccccc45)ncnc32)ccc1O | 10 | – | – | – | – | – | –
– | COc1cc(OC)cc(C(=O)N[C@@H]2[C@H](O)[C@@H](CO)O[C@H]2n2cnc3c(NCc4cc(OC)cc5ccccc45)ncnc32)c1 | 2 | 5 | 7 | > 50 | 35 | 35 | > 50
– | COc1ccc(C(=O)N[C@@H]2[C@H](O)[C@@H](CO)O[C@H]2n2cnc3c(NCc4cccc5ccccc45)ncnc32)cc1OC | 4 | 47 | 7 | > 50 | 36 | 22 | > 55
– | O=C(N[C@@H]1[C@H](O)[C@@H](CO)O[C@H]1n1cnc2c(NCc3cccc4ccccc34)ncnc21)c1cc(O)cc(O)c1 | 5 | 26 | 14 | > 50 | 50 | > 50 | > 50
– | COc1cc(OC)cc(C(=O)N[C@@H]2[C@H](O)[C@@H](CO)O[C@H]2n2cnc3c(NCc4cc(O)cc5ccccc45)ncnc32)c1 | 2 | 8 | 10 | > 50 | 38 | > 50 | > 50
– | O=C(N[C@@H]1[C@H](O)[C@@H](CO)O[C@H]1n1cnc2c(NCc3cc(O)cc4ccccc34)ncnc21)c1cccc(Cl)c1 | 4 | 25 | 12 | > 50 | 16 | 30 | > 50
– | COc1cc(OC)cc(C(=O)N[C@@H]2[C@H](O)[C@@H](CO)O[C@H]2n2cnc3c(NCc4cccc5ccccc45)ncnc32)c1 | 2 | 7 | 7 | > 50 | 17 | 8 | 40
– | O=C(N[C@@H]1[C@H](O)[C@@H](CO)O[C@H]1n1cnc2c(NCc3cccc4ccccc34)ncnc21)c1ccc(O)c(O)c1 | 18 | – | – | – | – | – | –
– | COc1ccc(C(=O)N[C@@H]2[C@H](O)[C@@H](CO)O[C@H]2n2cnc3c(NCc4cccc5ccccc45)ncnc32)cc1 | 100 | – | – | – | – | – | –
– | COc1ccc(C(=O)N[C@@H]2[C@H](O)[C@@H](CO)O[C@H]2n2cnc3c(NCc4cccc5ccccc45)ncnc32)cc1OC(C)=O | 78 | – | – | – | – | – | –
– | O=C(N[C@@H]1[C@H](O)[C@@H](CO)O[C@H]1n1cnc2c(NCc3cccc4ccccc34)ncnc21)c1ccc(O)cc1 | 80 | – | – | – | – | – | –
– | COc1cccc(C(=O)N[C@@H]2[C@H](O)[C@@H](CO)O[C@H]2n2cnc3c(NCc4cc(O)cc5ccccc45)ncnc32)c1 | 6 | 25 | 12 | > 50 | 35 | > 50 | > 50
– | COc1cc(C(=O)N[C@@H]2[C@H](O)[C@@H](CO)O[C@H]2n2cnc3c(NCc4cccc5ccccc45)ncnc32)ccc1OC(C)=O | 10 | – | – | – | – | – | –
– | COc1cccc(C(=O)N[C@@H]2[C@H](O)[C@@H](CO)O[C@H]2n2cnc3c(NCc4cccc5ccccc45)ncnc32)c1 | 6 | 25 | 12 | > 50 | 18 | 10 | 40
– | Nc1ncnc2c1ncn2C1O[C@H](CNC(=O)CC2CCCCC2)[C@@H](O)[C@H]1O (stereo partly specified) | 250 | – | – | – | – | – | –
Not Active | O=C(CC1CCCCC1)NC[C@H]1OC(n2cnc3c(NCc4cccc5ccccc45)ncnc32)[C@H](O)[C@@H]1O (stereo partly specified) | – | – | – | – | – | – | –
– | Nc1ncnc2c1ncn2C1O[C@H](CNC(=O)C(c2ccccc2)c2ccccc2)[C@@H](O)[C@H]1O (stereo partly specified) | 250 | – | – | – | – | – | –
Not Active | O=C(NC[C@H]1OC(n2cnc3c(NCc4cccc5ccccc45)ncnc32)[C@H](O)[C@@H]1O)C(c1ccccc1)c1ccccc1 (stereo partly specified) | – | – | – | – | – | – | –
– | COc1cccc(C(=O)N[C@@H]2[C@H](O)[C@@H](CO)O[C@H]2n2cnc3c(NCc4ccc(OC)c5ccccc45)ncnc32)c1 | 6 | 26 | 50 | > 50 | 10 | 12 | 50

IC50 [5] | Compound | IC50 [1] [µM] | IC50 [2] [µM] | IC50 [3] [µM] | IC50 [4] [µM] | EC50 (Trypanosoma brucei) [µM] | EC50 (Trypanosoma cruzi) [µM] | EC50 (NIH3T3) [µM]
– | COc1cc(OC)cc(C(=O)N[C@@H]2C(Cn3cnc4c(NCc5ccccc5Sc5ccccc5CO)ncnc43)OC(CO)[C@@H]2O)c1 (stereo partly specified) | 75 | – | – | – | – | – | –
– | CC(=O)Oc1cc(OC(C)=O)cc(C(=O)N[C@@H]2[C@H](O)[C@@H](CO)O[C@H]2n2cnc3c(NCc4cccc5ccccc45)ncnc32)c1 | 10 | 14 | 12 | > 50 | > 50 | > 50 | > 50
Not Active | O=C(N[C@@H]1[C@H](O)[C@@H](CO)O[C@H]1n1cnc2c(NCc3cccc4ccccc34)ncnc21)c1ccccc1O | – | – | – | – | – | – | –
– | COc1cccc(C(=O)N[C@@H]2[C@H](O)[C@@H](CO)O[C@H]2n2cnc3c(NCc4cc(OC)cc5ccccc45)ncnc32)c1 | 3 | 12 | 12 | > 50 | 31 | 20 | > 50
– | O=C(N[C@@H]1[C@H](O)[C@@H](CO)O[C@H]1n1cnc2c(NCc3cccc4ccccc34)ncnc21)c1cccc(O)c1 | 25 | – | – | – | – | – | –
– | COc1cc(OC)cc(C(=O)N[C@@H]2C(Cn3cnc4c(Nc5ccc6ccccc6c5)ncnc43)OC(CO)[C@@H]2O)c1 (stereo partly specified) | 60 | – | – | – | – | – | –
– | COc1cc(CNc2ncnc3c2ncn3[C@@H]2O[C@H](CO)[C@@H](O)[C@H]2NC(=O)c2cc(Cl)cc(Cl)c2)c2ccccc2c1 | 25 | 45 | 40 | > 50 | 16 | 16 | 32
– | CC(=O)Oc1ccc(C(=O)N[C@@H]2[C@H](O)[C@@H](CO)O[C@H]2n2cnc3c(NCc4cccc5ccccc45)ncnc32)cc1OC(C)=O | 25 | – | – | – | – | – | –
– | O=C(N[C@@H]1[C@H](O)[C@@H](CO)O[C@H]1n1cnc2c(NCc3cccc4ccccc34)ncnc21)c1ccc(Cl)cc1 | 100 | – | – | – | – | – | –
– | CC(=O)Oc1ccc(C(=O)N[C@@H]2[C@H](O)[C@@H](CO)O[C@H]2n2cnc3c(NCc4cccc5ccccc45)ncnc32)cc1 | 100 | – | – | – | – | – | –
– | COc1cc(OC)cc(C(=O)N[C@@H]2C(Cn3cnc4c(N)ncnc43)OC(CNC(=O)C(c3ccccc3)c3ccccc3)[C@@H]2O)c1 (stereo partly specified) | 60 | – | – | – | – | – | –
– | COc1cc(OC)cc(C(=O)N[C@@H]2C(Cn3cnc4c(NCc5ccccc5)ncnc43)OC(CO)[C@@H]2O)c1 (stereo partly specified) | 20 | – | – | – | – | – | –
– | COc1cc(OC)cc(C(=O)N[C@@H]2C(Cn3cnc4c(NCc5ccccc5C)ncnc43)OC(CO)[C@@H]2O)c1 (stereo partly specified) | 25 | – | – | – | – | – | –
Not Active | COc1cccc(C(=O)N[C@@H]2[C@H](O)[C@@H](CO)O[C@H]2n2cnc3c(NCc4cccc5ccccc45)ncnc32)c1OC(C)=O | – | – | – | – | – | – | –
– | COc1cc(OC)cc(C(=O)N[C@@H]2C(Cn3cnc4c(N)ncnc43)OC(CNC(=O)CC3CCCCC3)[C@@H]2O)c1 (stereo partly specified) | 100 | – | – | – | – | – | –
– | COc1cc(OC)cc(C(=O)N[C@@H]2C(Cn3cnc4c(NC5CCCc6ccccc65)ncnc43)OC(CO)[C@@H]2O)c1 (stereo partly specified) | 75 | – | – | – | – | – | –
– | COc1cc(OC)cc(C(=O)N[C@@H]2C(Cn3cnc4c(NC(c5ccccc5)c5ccccc5)ncnc43)OC(CO)[C@@H]2O)c1 (stereo partly specified) | 55 | – | – | – | – | – | –
– | COc1cc(OC)cc(C(=O)N[C@@H]2C(Cn3cnc4c(NCc5cccc(C)c5)ncnc43)OC(CO)[C@@H]2O)c1 (stereo partly specified) | 25 | – | – | – | – | – | –
– | CN(C)c1cccc(C(=O)N[C@@H]2[C@H](O)[C@@H](CO)O[C@H]2n2cnc3c(NCc4cccc5ccccc45)ncnc32)c1 | 25 | – | – | – | – | – | –
Not Active | O=C(N[C@@H]1[C@H](O)[C@@H](CO)O[C@H]1n1cnc2c(NCc3cccc4ccccc34)ncnc21)c1ccccc1Cl | – | – | – | – | – | – | –
– | CC(=O)Oc1cccc(C(=O)N[C@@H]2[C@H](O)[C@@H](CO)O[C@H]2n2cnc3c(NCc4cccc5ccccc45)ncnc32)c1 | 50 | – | – | – | – | – | –
– | O=C(Cn1ccnc1[N+](=O)[O-])NCc1ccccc1 [BENZNIDAZOLE] | – | – | – | > 50 | – | 0.5 | > 50
